Experimental data from paper PMC9536290 (Clinical Infectious Diseases: An Official Publication of …, 2022).

Test: Phase IIa monotherapy study: safety and tolerability
Format: in vivo, HIV-1–positive, treatment-naive adults
Conditions: for Drug-related AEs: Abdominal pain / Drug-related AEs: Any event / Drug-related AEs: Chromaturia / Drug-related AEs: Diarrhea / Drug-related AEs: Epistaxis / Drug-related AEs: Fatigue / Drug-related AEs: Headache / Drug-related AEs: Maculopapular rash / Drug-related AEs: Nausea / Drug-related AEs: Pruritus / Drug-related AEs: Vomiting / Total AEs: Abdominal pain / Total AEs: Any event / Total AEs: Diarrhea / Total AEs: Headache / Total AEs: Lymphadenopathy / Total AEs: Nasopharyngitis / Total AEs: Oropharyngeal pain / Total AEs: Vomiting / Serious AEs: Anal abscess / Serious AEs: Congestive cardiomyopathy: n = 6; for Serious AEs: Anal abscess / Serious AEs: Congestive cardiomyopathy: considered not related to the study drug
Method in brief: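 Adults were ART-naive, aged 18–65 years, with HIV-1 RNA ≥5000 copies/mL and CD4+ ≥350 cells/mm3. They received placebo or oral once-daily doses after a moderate-fat meal: 10 or 200 mg for 10 days (part 1), or 40–140 mg for 7 days (part 2). Safety was monitored through adverse events, clinical laboratory tests, electrocardiograms and vital signs.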

[1] = 10 mg once daily, part 1 (10 days)
[2] = 40 mg once daily, part 2 (7 days)
[3] = 80 mg once daily, part 2 (7 days)
[4] = 140 mg once daily, part 2 (7 days)
[5] = 200 mg once daily, part 1 (10 days)
[6] = all doses combined, % of 34 participants

C=C(C)[C@@H]1CC[C@]2(NCCN3CCS(=O)(=O)CC3)CC[C@]3(C)[C@H](CC[C@@H]4[C@@]5(C)CC=C(C6=CC[C@@](CF)(C(=O)O)CC6)C(C)(C)[C@@H]5CC[C@]43C)[C@@H]12 [GSK’254]
Drug-related AEs: Abdominal pain [1]: 0 n (%)
Drug-related AEs: Any event [1]: 2 (33) n (%)
Drug-related AEs: Chromaturia [1]: 1 (17) n (%)
Drug-related AEs: Diarrhea [1]: 1 (17) n (%)
Drug-related AEs: Epistaxis [1]: 0 n (%)
Drug-related AEs: Fatigue [1]: 0 n (%)
Drug-related AEs: Headache [1]: 0 n (%)
Drug-related AEs: Maculopapular rash [1]: 0 n (%)
Drug-related AEs: Nausea [1]: 1 (17) n (%)
Drug-related AEs: Pruritus [1]: 0 n (%)
Drug-related AEs: Vomiting [1]: 1 (17) n (%)
Total AEs: Abdominal pain [1]: 0 n (%)
Total AEs: Any event [1]: 3 (50) n (%)
Total AEs: Diarrhea [1]: 1 (17) n (%)
Total AEs: Headache [1]: 0 n (%)
Total AEs: Lymphadenopathy [1]: 1 (17) n (%)
Total AEs: Nasopharyngitis [1]: 0 n (%)
Total AEs: Oropharyngeal pain [1]: 0 n (%)
Total AEs: Vomiting [1]: 1 (17) n (%)
Drug-related AEs: Abdominal pain [2]: 0 n (%)
Drug-related AEs: Any event [2]: 2 (33) n (%)
Drug-related AEs: Chromaturia [2]: 0 n (%)
Drug-related AEs: Diarrhea [2]: 1 (17) n (%)
Drug-related AEs: Epistaxis [2]: 1 (17) n (%)
Drug-related AEs: Fatigue [2]: 1 (17) n (%)
Drug-related AEs: Headache [2]: 0 n (%)
Drug-related AEs: Maculopapular rash [2]: 0 n (%)
Drug-related AEs: Nausea [2]: 0 n (%)
Drug-related AEs: Pruritus [2]: 0 n (%)
Drug-related AEs: Vomiting [2]: 0 n (%)
Total AEs: Abdominal pain [2]: 0 n (%)
Total AEs: Any event [2]: 5 (83) n (%)
Total AEs: Diarrhea [2]: 1 (17) n (%)
Total AEs: Headache [2]: 1 (17) n (%)
Total AEs: Lymphadenopathy [2]: 0 n (%)
Total AEs: Nasopharyngitis [2]: 0 n (%)
Total AEs: Oropharyngeal pain [2]: 0 n (%)
Total AEs: Vomiting [2]: 0 n (%)
Drug-related AEs: Abdominal pain [3]: 2 (33) n (%)
Drug-related AEs: Any event [3]: 2 (33) n (%)
Drug-related AEs: Chromaturia [3]: 0 n (%)
Drug-related AEs: Diarrhea [3]: 0 n (%)
Drug-related AEs: Epistaxis [3]: 0 n (%)
Drug-related AEs: Fatigue [3]: 0 n (%)
Drug-related AEs: Headache [3]: 0 n (%)
Drug-related AEs: Maculopapular rash [3]: 0 n (%)
Drug-related AEs: Nausea [3]: 0 n (%)
Drug-related AEs: Pruritus [3]: 0 n (%)
Drug-related AEs: Vomiting [3]: 0 n (%)
Total AEs: Abdominal pain [3]: 2 (33) n (%)
Total AEs: Any event [3]: 4 (67) n (%)
Total AEs: Diarrhea [3]: 0 n (%)
Total AEs: Headache [3]: 0 n (%)
Total AEs: Lymphadenopathy [3]: 0 n (%)
Total AEs: Nasopharyngitis [3]: 0 n (%)
Total AEs: Oropharyngeal pain [3]: 0 n (%)
Total AEs: Vomiting [3]: 0 n (%)
Drug-related AEs: Abdominal pain [4]: 0 n (%)
Drug-related AEs: Any event [4]: 1 (17) n (%)
Drug-related AEs: Chromaturia [4]: 0 n (%)
Drug-related AEs: Diarrhea [4]: 0 n (%)
Drug-related AEs: Epistaxis [4]: 0 n (%)
Drug-related AEs: Fatigue [4]: 0 n (%)
Drug-related AEs: Headache [4]: 0 n (%)
Drug-related AEs: Maculopapular rash [4]: 1 (17) n (%)
Drug-related AEs: Nausea [4]: 0 n (%)
Drug-related AEs: Pruritus [4]: 1 (17) n (%)
Drug-related AEs: Vomiting [4]: 0 n (%)
Total AEs: Abdominal pain [4]: 0 n (%)
Total AEs: Any event [4]: 5 (83) n (%)
Total AEs: Diarrhea [4]: 0 n (%)
Total AEs: Headache [4]: 1 (17) n (%)
Total AEs: Lymphadenopathy [4]: 0 n (%)
Total AEs: Nasopharyngitis [4]: 0 n (%)
Total AEs: Oropharyngeal pain [4]: 1 (17) n (%)
Total AEs: Vomiting [4]: 0 n (%)
Serious AEs: Anal abscess [4]: 1 (17) n (%)
Serious AEs: Congestive cardiomyopathy [4]: 0 n (%)
Drug-related AEs: Abdominal pain [5]: 0 n (%)
Drug-related AEs: Any event [5]: 2 (33) n (%)
Drug-related AEs: Chromaturia [5]: 0 n (%)
Drug-related AEs: Diarrhea [5]: 1 (17) n (%)
Drug-related AEs: Epistaxis [5]: 0 n (%)
Drug-related AEs: Fatigue [5]: 0 n (%)
Drug-related AEs: Headache [5]: 1 (17) n (%)
Drug-related AEs: Maculopapular rash [5]: 0 n (%)
Drug-related AEs: Nausea [5]: 0 n (%)
Drug-related AEs: Pruritus [5]: 0 n (%)
Drug-related AEs: Vomiting [5]: 1 (17) n (%)
Total AEs: Abdominal pain [5]: 0 n (%)
Total AEs: Any event [5]: 5 (83) n (%)
Total AEs: Diarrhea [5]: 1 (17) n (%)
Total AEs: Headache [5]: 2 (33) n (%)
Total AEs: Lymphadenopathy [5]: 1 (17) n (%)
Total AEs: Nasopharyngitis [5]: 2 (33) n (%)
Total AEs: Oropharyngeal pain [5]: 2 (33) n (%)
Total AEs: Vomiting [5]: 1 (17) n (%)
Serious AEs: Anal abscess [5]: 0 n (%)
Serious AEs: Congestive cardiomyopathy [5]: 0 n (%)
Trends in laboratory values, electrocardiograms, or vital signs (across treatment groups in parts 1 or 2): No clinically significant trends
AEs leading to treatment discontinuation (all doses): No AEs led to treatment discontinuation
Deaths (all doses): no deaths were reported
Number of drug-related AEs overall (all doses combined): Fourteen
Participants reporting abdominal pain overall (all doses combined): 2 n
Participants reporting diarrhea overall (all doses combined): 3 n
Participants reporting headache overall (all doses combined): 4 n
Participants reporting oropharyngeal pain overall (all doses combined): 3 n
Participants reporting vomiting overall (all doses combined): 2 n
Participants reporting drug-related AEs overall [6]: 9 (26%) n (%)
Participants with gastrointestinal AEs overall [6]: 7 (21%) n (%)
Participants reporting AEs overall (all doses, % of 34 participants incl. placebo (n = 4), all had received GSK’254): 22 (65%) n (%)
Intensity of AEs and SAEs (all doses, except 1 participant with 2 grade 3 non-drug-related AEs): mild-to-moderate
